Each structure is given as a SMILES string. Values after ≈ are worked out from the molar mass of the structure shown. Bounds are passed on as bounds.

The source of these data is ChEMBL document CHEMBL1240415, “Design, synthesis and antimicrobial activities of some new quinoline derivatives carrying 1,2,3-triazole moiety” (2010).

Holding throughout (assay type): functional
One experiment concerns Klebsiella pneumoniae. The experiment can be described thus: Antibacterial activity against recultured Klebsiella pneumoniae after 3 to 4 days by serial plate dilution method. The following applies: for MIC: Klebsiella pneumoniae. Summed up: (§1)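 Serial dilutions in Mueller-Hinton broth in tubes, pH adjusted to 5.0 with phosphate buffer. Inoculated with a standardized bacterial suspension and incubated 16–18 h at 37 °C. MIC is the lowest concentration with no visible growth, tested over 6.25–100 µg/mL. Zones come from an agar well diffusion assay: compounds in DMSO are added to wells in seeded agar, DMSO control, triplicate plates, 37 °C for 3–4 days, inhibition zone diameter in mm.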

For another experiment, the system named is Candida albicans. Description: Antifungal activity against Candida albicans after 3 to 4 days by serial plate dilution method. The following applies: for MIC: Candida albicans. Summed up:
(§2)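 Sabouraud agar made from peptone, glucose and agar in water, pH 5.7. Fungal spores suspended in normal saline and used to lawn the plates, which were dried 1 h at 37 °C. Wells punched and compounds added in DMSO, with a DMSO solvent control. Triplicate plates held at 37 °C for 3–4 days. Read-out is inhibition zone diameter.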

The subject of the next experiment is Aspergillus flavus. Description: Antifungal activity against Aspergillus flavus NCIM 524 after 3 to 4 days by serial plate dilution method. To be noted: for MIC: Aspergillus flavus, NCIM 524. In a few lines: as §2
The next experiment has as its system Escherichia coli. Description: Antibacterial activity against Escherichia coli ATTC 25922 after 3 to 4 days by serial plate dilution method. The following applies: for MIC: Escherichia coli, ATTC 25922. In a few lines: as §1
Experiment [1] has as its system Trichophyton mentagrophytes. The experiment can be described thus: Antifungal activity against recultured Trichophyton mentagrophytes after 3 to 4 days by serial plate dilution method. To be noted: for MIC: Trichophyton mentagrophytes. In a few lines: as §2
A further experiment relates to Aspergillus fumigatus. Description: Antifungal activity against Aspergillus fumigatus NCIM 902 after 3 to 4 days by serial plate dilution method. The following applies: for MIC: Aspergillus fumigatus, NCIM 902. Summed up: as §2
Another experiment relates to Staphylococcus aureus. Description: Antibacterial activity against Staphylococcus aureus ATTC 25923 after 3 to 4 days by serial plate dilution method. To be noted: for MIC: Staphylococcus aureus, ATTC 25923. In a few lines:
as §1

For another experiment, the system named is Streptococcus pyogenes. The experiment can be described thus: Antibacterial activity against Streptococcus pyogenes after 3 to 4 days by serial plate dilution method. The following applies: for MIC: Streptococcus pyogenes. Summed up: as §1
In another experiment the test system is Talaromyces marneffei. Description: Antifungal activity against recultured Penicillium marneffei after 3 to 4 days by serial plate dilution method. The following applies: for MIC: Talaromyces marneffei. Summed up:
as §2

For the next experiment, the system named is Pseudomonas aeruginosa. Description: Antibacterial activity against Pseudomonas aeruginosa ATCC 27853 after 3 to 4 days by serial plate dilution method. To be noted: for MIC: Pseudomonas aeruginosa, ATCC 27853. Summed up:
as §1

In the case of `COc1ccc2nc(C)cc(-n3cc(CN4CCCC4)nn3)c2c1`, the “diameter of the inhibition zone (DIZ)” value worked out at 11 mm in the experiment on Klebsiella pneumoniae; 10 mm with Candida albicans; 11 mm in the experiment with Aspergillus flavus; 10 mm in the experiment with Escherichia coli; 12 mm in [1]; 10 mm in the experiment on Aspergillus fumigatus. Also, the “diameter of the inhibition zone (DIZ)” value with Staphylococcus aureus is given as 10 mm; in the experiment with Streptococcus pyogenes, 11 mm; in the experiment on Talaromyces marneffei, 10 mm; in the experiment with Pseudomonas aeruginosa it was 12 mm. For the same compound, the minimum inhibitory concentration (MIC) (with Klebsiella pneumoniae; in the experiment on Candida albicans; against Aspergillus flavus; in the experiment with Escherichia coli; in [1]; in the experiment on Aspergillus fumigatus) was 12.5 µg/mL (≈ 38.7 µM) throughout. Further, the MIC in the experiment with Staphylococcus aureus, with Streptococcus pyogenes, in the experiment with Talaromyces marneffei and in the experiment on Pseudomonas aeruginosa was 12.5 µg/mL (≈ 38.7 µM) in each case.
`COc1ccc2nc(C)cc(-n3cc(CN4CCN(C(C)=O)CC4)nn3)c2c1`: the “diameter of the inhibition zone (DIZ)” value in the experiment on Klebsiella pneumoniae amounted to 12 mm; with Candida albicans, 10 mm; in the experiment with Aspergillus flavus, 14 mm; in the experiment on Escherichia coli it was 18 mm; in [1], 14 mm; in the experiment on Aspergillus fumigatus, 16 mm. The “diameter of the inhibition zone (DIZ)” value in the experiment on Staphylococcus aureus was 20 mm; with Streptococcus pyogenes, 16 mm; in the experiment on Talaromyces marneffei it was 16 mm; with Pseudomonas aeruginosa, 14 mm. The MIC (against Klebsiella pneumoniae; with Candida albicans; with Aspergillus flavus; against Escherichia coli; in experiment [1]; with Aspergillus fumigatus) was 6.25 µg/mL (≈ 16.4 µM) each time. Further, the MIC against Staphylococcus aureus, against Streptococcus pyogenes, against Talaromyces marneffei and against Pseudomonas aeruginosa was 6.25 µg/mL (≈ 16.4 µM) each time.
For the compound `COc1ccc2nc(C)cc(-n3cc(CNC4CCCCC4)nn3)c2c1`, the “diameter of the inhibition zone (DIZ)” value with Klebsiella pneumoniae is 10 mm; with Candida albicans, 11 mm; in the experiment with Aspergillus flavus it was 12 mm; in the experiment on Escherichia coli it was 10 mm; in experiment [1] it was less than 10 mm; in the experiment with Aspergillus fumigatus, less than 10 mm. The “diameter of the inhibition zone (DIZ)” value with Staphylococcus aureus is less than 10 mm; with Streptococcus pyogenes, 12 mm; in the experiment on Talaromyces marneffei, 10 mm; in the experiment with Pseudomonas aeruginosa, 11 mm. The MIC – broadly, the least concentration at which growth counts as inhibited – in the experiment with Klebsiella pneumoniae was determined as 12.5 µg/mL (≈ 35.6 µM); against Candida albicans, 12.5 µg/mL (≈ 35.6 µM); against Aspergillus flavus it was 12.5 µg/mL (≈ 35.6 µM); with Escherichia coli it was 12.5 µg/mL (≈ 35.6 µM); in experiment [1], 25 µg/mL (≈ 71.1 µM); in the experiment with Aspergillus fumigatus it was 25 µg/mL (≈ 71.1 µM). The minimal inhibitory concentration (MIC) against Staphylococcus aureus was found to be 25 µg/mL (≈ 71.1 µM); with Streptococcus pyogenes, 12.5 µg/mL (≈ 35.6 µM); in the experiment with Talaromyces marneffei, 12.5 µg/mL (≈ 35.6 µM); against Pseudomonas aeruginosa it was 12.5 µg/mL (≈ 35.6 µM).
As to `COc1ccc2nc(C)cc(-n3cc(CN4CCN(c5ccc(F)cc5)CC4)nn3)c2c1`, the “diameter of the inhibition zone (DIZ)” value in the experiment on Klebsiella pneumoniae was 12 mm; with Candida albicans, 12 mm; in the experiment with Aspergillus flavus, 10 mm; in the experiment with Escherichia coli, 12 mm; in experiment [1], 10 mm; in the experiment on Aspergillus fumigatus it was 14 mm. In addition, the “diameter of the inhibition zone (DIZ)” value is recorded as 11 mm with Staphylococcus aureus, less than 10 mm in the experiment on Streptococcus pyogenes, 12 mm with Talaromyces marneffei and 10 mm in the experiment on Pseudomonas aeruginosa. For the same compound, the MIC in the experiment with Klebsiella pneumoniae was found to be 6.25 µg/mL (≈ 14.5 µM); in the experiment with Candida albicans, 6.25 µg/mL (≈ 14.5 µM); against Aspergillus flavus, 12.5 µg/mL (≈ 28.9 µM); in the experiment with Escherichia coli, 6.25 µg/mL (≈ 14.5 µM); in experiment [1] it was 6.25 µg/mL (≈ 14.5 µM); with Aspergillus fumigatus it was 6.25 µg/mL (≈ 14.5 µM). Further, the MIC turned out to be 12.5 µg/mL (≈ 28.9 µM) with Staphylococcus aureus, 12.5 µg/mL (≈ 28.9 µM) against Streptococcus pyogenes, 6.25 µg/mL (≈ 14.5 µM) in the experiment on Talaromyces marneffei and 6.25 µg/mL (≈ 14.5 µM) against Pseudomonas aeruginosa.
`CCN1CCN(Cc2cn(-c3cc(C)nc4ccc(OC)cc34)nn2)CC1`: the “diameter of the inhibition zone (DIZ)” value was determined as 16 mm with Klebsiella pneumoniae; 12 mm with Candida albicans; 16 mm in the experiment with Aspergillus flavus; 18 mm in the experiment with Escherichia coli; 12 mm in [1]; 14 mm with Aspergillus fumigatus. For the same compound, the “diameter of the inhibition zone (DIZ)” value with Staphylococcus aureus amounted to 18 mm; in the experiment with Streptococcus pyogenes it was 12 mm; with Talaromyces marneffei, 18 mm; in the experiment on Pseudomonas aeruginosa, 12 mm. The minimal inhibitory concentration (MIC) (against Klebsiella pneumoniae; in the experiment on Candida albicans; against Aspergillus flavus; against Escherichia coli; in experiment [1]; against Aspergillus fumigatus) was 6.25 µg/mL (≈ 17.1 µM) throughout. Further, the MIC against Staphylococcus aureus, in the experiment on Streptococcus pyogenes, in the experiment on Talaromyces marneffei and against Pseudomonas aeruginosa was 6.25 µg/mL (≈ 17.1 µM) in each case.
Regarding `O=C(O)c1cn(C2CC2)c2cc(N3CCNCC3)c(F)cc2c1=O` [CIPROFLOXACIN], the “diameter of the inhibition zone (DIZ)” value with Klebsiella pneumoniae came out at 23 mm; in the experiment on Escherichia coli, 30 mm; in the experiment on Staphylococcus aureus, 22 mm; with Streptococcus pyogenes, 25 mm; in the experiment on Pseudomonas aeruginosa, 16 mm. The MIC with Klebsiella pneumoniae and against Streptococcus pyogenes was 6.25 µg/mL (≈ 18.9 µM) in each case.
As for `COc1ccc2nc(C)cc(-n3cc(CN(C)C)nn3)c2c1`, the “diameter of the inhibition zone (DIZ)” value in the experiment with Klebsiella pneumoniae is 16 mm; in the experiment with Candida albicans, 10 mm; with Aspergillus flavus, 12 mm; with Escherichia coli, 14 mm; in experiment [1], 10 mm; in the experiment on Aspergillus fumigatus, 16 mm. In addition, the “diameter of the inhibition zone (DIZ)” value is given as 16 mm with Staphylococcus aureus, 14 mm in the experiment on Streptococcus pyogenes, 18 mm in the experiment with Talaromyces marneffei and 14 mm with Pseudomonas aeruginosa. For the same compound, the minimum inhibitory concentration (MIC) (against Klebsiella pneumoniae; in the experiment on Candida albicans; in the experiment with Aspergillus flavus; in the experiment on Escherichia coli; in [1]; against Aspergillus fumigatus) was 6.25 µg/mL (≈ 21 µM) in each case. Also, the MIC with Staphylococcus aureus, against Streptococcus pyogenes, against Talaromyces marneffei and against Pseudomonas aeruginosa was 6.25 µg/mL (≈ 21 µM) throughout.
On to `COc1ccc2nc(C)cc(-n3cc(CN4CCN(C)CC4)nn3)c2c1`, for which the “diameter of the inhibition zone (DIZ)” value in the experiment with Klebsiella pneumoniae turned out to be 14 mm; with Candida albicans it was 14 mm; in the experiment on Aspergillus flavus it was 16 mm; in the experiment on Escherichia coli it was 20 mm; in experiment [1], 14 mm; in the experiment on Aspergillus fumigatus it was 18 mm. The “diameter of the inhibition zone (DIZ)” value is 16 mm in the experiment on Staphylococcus aureus, 16 mm with Streptococcus pyogenes, 16 mm with Talaromyces marneffei and 14 mm with Pseudomonas aeruginosa. In addition, the MIC (against Klebsiella pneumoniae; in the experiment with Candida albicans; against Aspergillus flavus; with Escherichia coli; in experiment [1]; against Aspergillus fumigatus) was 6.25 µg/mL (≈ 17.7 µM) throughout. The MIC against Staphylococcus aureus, with Streptococcus pyogenes, in the experiment with Talaromyces marneffei and against Pseudomonas aeruginosa was 6.25 µg/mL (≈ 17.7 µM) each time.
`COc1ccc2nc(C)cc(-n3cc(CN4CCC(c5ccccc5)CC4)nn3)c2c1`: the “diameter of the inhibition zone (DIZ)” value in the experiment with Klebsiella pneumoniae is 11 mm; in the experiment with Candida albicans it was less than 10 mm; in the experiment with Aspergillus flavus, less than 10 mm; in the experiment on Escherichia coli it was 10 mm; in [1], less than 10 mm; in the experiment on Aspergillus fumigatus it was less than 10 mm. Besides, the “diameter of the inhibition zone (DIZ)” value is 10 mm in the experiment on Staphylococcus aureus, 11 mm in the experiment on Streptococcus pyogenes, less than 10 mm with Talaromyces marneffei and 12 mm with Pseudomonas aeruginosa. For the same compound, the MIC was found to be 12.5 µg/mL (≈ 30.2 µM) in the experiment on Klebsiella pneumoniae; 50 µg/mL (≈ 121 µM) against Candida albicans; 50 µg/mL (≈ 121 µM) in the experiment with Aspergillus flavus; 12.5 µg/mL (≈ 30.2 µM) against Escherichia coli; 50 µg/mL (≈ 121 µM) in [1]; 50 µg/mL (≈ 121 µM) in the experiment on Aspergillus fumigatus. For the same compound, the MIC with Staphylococcus aureus is 12.5 µg/mL (≈ 30.2 µM); in the experiment on Streptococcus pyogenes, 12.5 µg/mL (≈ 30.2 µM); with Talaromyces marneffei, 50 µg/mL (≈ 121 µM); against Pseudomonas aeruginosa, 12.5 µg/mL (≈ 30.2 µM).
For `Cc1cc(C2CCCCC2)n(O)c(=O)c1.NCCO` [CICLOPIROX OLAMINE], the “diameter of the inhibition zone (DIZ)” value was determined as 20 mm in the experiment with Candida albicans; 25 mm in the experiment with Aspergillus flavus; 27 mm in experiment [1]; 25 mm in the experiment on Aspergillus fumigatus; 20 mm in the experiment on Talaromyces marneffei. For the same compound, the MIC worked out at 6.25 µg/mL with Candida albicans; 3.12 µg/mL with Aspergillus flavus; 3.12 µg/mL in experiment [1]; 6.25 µg/mL with Aspergillus fumigatus; 6.25 µg/mL against Talaromyces marneffei.
